In ChEMBL document CHEMBL1125923, “New dibenzothiadiazepine derivatives with antidepressant activities” (J Med Chem, 1991):

Legend:
[1] = tested on: Mus musculus; experiment: Dose required to reduce reserpine induced hypothermia was measured after sc administration of reserpine at 2.5 mg/kg, 18 hr before the rectal-temperature recording in mice; format: functional; set-up: unit: mg/kg; settings: reserpine 2.5 mg/kg sc; route oral
In short: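 Male Swiss albino mice, 20–22 g; reserpine 2.5 mg/kg sc 18 h before rectal temperature recording. Compound given orally at time of peak activity, generally 0.5 h before recording. Groups of 8–20 mice.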

[2] = species on record: Mus musculus; experiment: Dose of compound required to reduce apomorphine-induced hypothermia by 50% in mice by hypothermia (Apo 16)test; format: functional
In short: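 Male Swiss albino mice, 20–22 g; apomorphine 16 mg/kg sc 30 min before rectal temperature recording. Compound given orally, tested at time of peak activity (0.5–2 h). […] Groups of 8–20 mice.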

[3] = tested on: Mus musculus; experiment: Rectal temperature of mice treated with compound in apomorphine (16 mg/kg injected sc 30 min before temp. recording) after its oral administration at 400 mg/kg, 0.5 hr before rectal temperature measurement; format: functional
In short: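 Screening in male Swiss albino mice (20–22 g): 400 mg/kg compound orally; apomorphine 16 mg/kg sc 30 min before recording. Rectal temperature read at 0.5, 2, 4 h after dosing; value reported at time of peak activity (generally 0.5 h). Groups of 8–20 mice; standard errors 1–3% of mean.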

[4] = Dose of compound required in mg/kg to induce lethality in 50% of mice after 14 days; format: ADME, organism-based; settings: mouse, in vivo
In short: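 Male Swiss albino mice, 20–22 g, dosed orally; deaths followed for up to 2 weeks (14 days) after administration. Groups of 8–20 mice.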

[5] = tested on: Mus musculus; experiment: Compound was evaluated after 24 hr for physostigmine induced lethality upon oral administration 60 min before intraperitoneal injection of physostigmine (0.9 mg/kg) in mice at 600 mg/kg; format: ADME, organism-based; set-up: dose 600 mg/kg, route oral; settings: in vivo
In short: (§1)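 Male Swiss albino mice, 20–22 g; compound given orally 60 min before physostigmine 0.9 mg/kg ip. Lethality scored 24 h after physostigmine injection and expressed as % of group dying. Groups of 8–20 mice; significance vs vehicle by χ2.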

[6] = tested on: Mus musculus; experiment: Compound was evaluated after 24 hr for physostigmine induced lethality upon oral administration 60 min before intraperitoneal injection of physostigmine (0.9 mg/kg) in mice at 200 mg/kg; format: ADME, organism-based; set-up: dose 200 mg/kg, route oral; settings: in vivo; in short: as §1
[7] = tested on: Mus musculus; experiment: Compound was evaluated after 24 hr for physostigmine induced lethality upon oral administration 60 min before intraperitoneal injection of physostigmine (0.9 mg/kg) in mice at 400 mg/kg; format: ADME, organism-based; set-up: dose 400 mg/kg, route oral; settings: in vivo; in short: as §1
[8] = tested on: Mus musculus; experiment: Compound was evaluated after 24 hr for physostigmine induced lethality upon oral administration 60 min before intraperitoneal injection of physostigmine (0.9 mg/kg) in mice at 25 mg/kg; format: ADME, organism-based; set-up: dose 25 mg/kg, route oral; settings: in vivo; in short: as §1

| Compound | Min effective dose [1] | Rectal temperature [3] [°C] | other results |
| --- | --- | --- | --- |
| CN(C)CC(=O)N1c2cc(Cl)ccc2N(C)S(=O)(=O)c2ccccc21 | >100 | 37.4 | ED50 [2]: 50.6 mg/kg |
| CN(C)CC(=O)N1c2ccccc2N(C)S(=O)(=O)c2ccc(Cl)cc21 | – | 35.4 | – |
| CN(C)CC(=O)N1c2ccccc2N(C)S(=O)(=O)c2ccc(C(F)(F)F)cc21 | – | 34.8 | – |
| Cc1cc2c(cc1Cl)N(C(=O)CNC(C)C)c1ccccc1N(C)S2(=O)=O | – | 33.1 | – |
| CN(C)CC(=O)N1c2ccc(Cl)cc2N(C)S(=O)(=O)c2ccccc21 | >100 | 39.5 | LD50 at 336 h [4]: 1420 mg/kg; ED50 [2]: 23.5 mg/kg |
| CN1c2ccccc2N(C(=O)CN2CCN(CCO)CC2)c2ccccc2S1(=O)=O | – | 34.4 | – |
| CCN1c2ccccc2N(C(=O)CN(C)C)c2ccccc2S1(=O)=O | – | 35.1 | – |
| CNCC(=O)N1c2ccccc2N(C)S(=O)(=O)c2ccccc21 | 100 | 38.2 | LD50 at 336 h [4]: 789 mg/kg; ED50 [2]: 12 mg/kg |
| CN1c2ccccc2N(C(=O)CN2CCCC2)c2ccccc2S1(=O)=O | – | 34.2 | – |
| CCCN1c2ccccc2N(C(=O)CN(C)C)c2ccccc2S1(=O)=O | – | 35.8 | – |
| Cc1cc2c(cc1Cl)N(C(=O)CN(C)C)c1ccccc1N(C)S2(=O)=O | – | 35.8 | – |
| CN(C)CC(=O)N1c2ccccc2N(C)S(=O)(=O)c2cc(Cl)ccc21 | >100 | 37.7 | ED50 [2]: 54.5 mg/kg |
| CN(C)CCCN1c2ccccc2CCc2ccccc21 [IMIPRAMINE] | 4 | – | ED50 [2]: 3.7 mg/kg |
| CC1CCN(CC(=O)N2c3ccccc3N(C)S(=O)(=O)c3ccccc32)CC1 | – | 33.2 | – |
| Cc1cc2c(cc1Cl)N(C(=O)CN1CCN(CCO)CC1)c1ccccc1N(C)S2(=O)=O | – | 34.1 | – |
| CN(C)CCC(=O)N1c2ccccc2N(C)S(=O)(=O)c2ccccc21 | >100 | 36.5 | LD50 at 336 h [4]: 521 mg/kg; ED50 [2]: 23.1 mg/kg |
| Cc1ccc2c(c1)N(C(=O)CN(C)C)c1ccccc1N(C)S2(=O)=O | – | 35.2 | – |

| Compound | Min effective dose [1] | Rectal temperature [3] [°C] | other results |
| --- | --- | --- | --- |
| CN(C)CCN1c2ccccc2N(C)S(=O)(=O)c2ccccc21 | 100 | – | LD50 at 336 h [4]: 468 mg/kg; ED50 [2]: > 100 mg/kg |
| CN1CCN(CC(=O)N2c3ccccc3N(C)S(=O)(=O)c3ccccc32)CC1 | – | 34.4 | – |
| Cc1cc2c(cc1Cl)N(C(=O)CN1CCN(c3ncccn3)CC1)c1ccccc1N(C)S2(=O)=O | – | 32.7 | – |
| CN1c2ccccc2N(C(N)=O)c2ccccc2S1(=O)=O | – | 33.8 | – |
| CN(C)CCCN1c2ccccc2N(C)S(=O)(=O)c2ccccc21 | >100 | – | LD50 at 336 h [4]: 655 mg/kg; ED50 [2]: 4.9 mg/kg |
| Cc1cc2c(cc1Cl)N(C(=O)CN1CCN(c3ccccc3)CC1)c1ccccc1N(C)S2(=O)=O | – | 34.5 | – |
| CN1c2ccccc2N(C(=O)CN2CCOCC2)c2ccccc2S1(=O)=O | – | 33.9 | – |
| Cc1cc2c(cc1Cl)N(C(=O)CN1CCN(C)CC1)c1ccccc1N(C)S2(=O)=O | – | 32.5 | – |
| CCN(CC)CC(=O)N1c2ccccc2N(C)S(=O)(=O)c2ccccc21 | >100 | 37.4 | LD50 at 336 h [4]: > 2000 mg/kg; ED50 [2]: 23 mg/kg |
| CN1c2ccccc2N(C(=O)CN)c2ccccc2S1(=O)=O | – | 36.1 | – |
| Cc1ccc2c(c1)N(C(=O)CN(C)C)c1ccccc1S(=O)(=O)N2C | 100 | 38.8 | LD50 at 336 h [4]: 1730 mg/kg; ED50 [2]: 14.4 mg/kg |
| CN1c2ccccc2N(C(=O)CNC(C)(C)C)c2ccccc2S1(=O)=O | – | 32.2 | – |
| COc1ccc2c(c1)N(C(=O)CN(C)C)c1ccccc1N(C)S2(=O)=O | – | 33.6 | – |
| CN(C)CC(=O)N1c2ccccc2N(C)S(=O)(=O)c2ccccc21 | 25 | 38.7 | LD50 at 336 h [4]: 1920 mg/kg; Lethality [5]: 90%; Lethality [6]: 95%; Lethality [7]: 95% |
| CN(C)C(=O)N1c2ccccc2N(C)S(=O)(=O)c2ccccc21 | – | 33.7 | – |
| CC(C)NCC(=O)N1c2ccccc2N(C)S(=O)(=O)c2ccccc21 | – | 34.1 | – |
| CN(C)CCC=C1c2ccccc2CCc2ccccc21 [AMITRIPTYLINE] | – | – | Lethality [8]: 37% |
